Results gathered from unrelated publications.
Protocols differ between the studies behind these lines.
Cell line: MCF7
Observed: cell growth or viability

O=[N+]([O-])c1cc(I)c(O)c(C=NNc2ccc(C(F)(F)F)cc2)c1  IC50 (MTT; 24 h): 8.56 µM
Nc1ccn([C@@H]2O[C@H](CO)[C@@H](O)C2(F)F)c(=O)n1  IC50 (MTT; 48 h): 1.59 µg/mL
O=C(C=Cc1ccc(OCCCOc2ccc(C=CC(=O)c3cccs3)cc2)cc1)c1cccs1  IC50 (MTT; 48 h): 30.1 µM
C#CCn1c(C2CC(c3ccc(F)cc3)=NN2C(C)=O)nc2ccccc21 (centres unmarked)  IC50 (LDH; 48 h): 2.97 µM
CN1CCC(NC2CCc3[nH]c4c(C(N)=O)ccc(-c5ccccc5Cl)c4c3C2)CC1 (centres unmarked)  IC50: 0.0164 µM
C[C@H]1[C@H](C)CC[C@]2(C(=O)O)CC[C@]3(C)C(=CC[C@@H]4[C@@]5(C)CC[C@H](O)C(C)(C)[C@@H]5CC[C@]43C)[C@H]12  IC50 (MTT; 24 h): 27.3 µM
O=[N+]([O-])c1cc(Br)c(O)c(C=NNc2ccc(Cl)cc2)c1  IC50 (MTT; 24 h): 10.1 µM
C/C(=N\CCNCC/N=C(\C)c1c(O)c2ccccc2oc1=O)c1c(O)c2ccccc2oc1=O  IC50 (MTT; 48 h): 11 µM
O=C1C(=Nc2ccccc2I)c2ccccc2N1Cc1ccc(Br)cc1  IC50 (MTT; 48 h): 8.79 µM
COc1ccc(N=C2SCC(=O)N2c2nnc(-c3ccc(C(F)(F)F)cc3N=C3SCC(=O)N3c3ccc(OC)cc3)s2)cc1  IC50 (MTT): 73.5 µM
COc1cc(C=NNC(=O)c2cc(-c3ccccc3)n(-c3ccc(S(N)(=O)=O)cc3)n2)cc(OC)c1OC  IC50 (fluorescence; 48 h): 21.6 µM
COc1cc(C=O)ccc1OC1=C(Cl)C(=O)c2ccccc2C1=O  IC50 (MTT; 24 h): 41.5 µg/mL
O=C(NO)Nc1nc2c(Cl)cc(Cl)cc2c(=O)n1-c1ccccc1  IC50 (MTT; 48 h): > 200 µM
NS(=O)(=O)c1ccc(-n2nc(-c3nnc(CCl)o3)cc2-c2ccccc2)cc1  IC50 (fluorescence; 48 h): 31.4 µM
O=C1CS/C(=N\c2ccc(F)cc2O)N1c1nnc(-c2ccc(C(F)(F)F)cc2/N=C2\SCC(=O)N2c2ccc(F)cc2O)s1  IC50 (MTT): 18.1 µM
C[C@H]1[C@H](C)CC[C@]2(C)CC[C@]3(C)C(=CC(=O)[C@@H]4[C@@]5(C)CC[C@@H](O)[C@](C)(C(=O)NCc6cn(-c7ccccc7)nn6)[C@@H]5CC[C@]43C)[C@H]12  IC50 (MTT; 24 h): 124 µM
COc1ccc(N(Cc2csc(-c3ccc(Br)cc3)n2)C(=O)CCCCCC(=O)NO)cc1  IC50 (MTT; 72 h): 9.21 µM
CC(C)c1cccc(C(C)C)c1N=C1C(=O)N(Cc2cccc(Cl)c2)c2ccccc21  IC50 (MTT; 48 h): 46.5 µM
COc1cccc2c1C(=O)c1c(O)c3c(c(O)c1C2=O)C[C@@](O)(C(=O)CO)C[C@@H]3O[C@H]1C[C@H](N)[C@H](O)[C@H](C)O1  IC50 (LDH; 48 h): 1.81 µM
CC(C)Cc1ccc([C@H](C)C(=O)O)cc1  IC50 (SRB; 72 h): 399 µM
O=S(=O)([O-])c1ccc(O)c(C=NNC(=S)Nc2cccc3ccccc23)c1.[Na+]  IC50 (MTT; 24 h): > 800 µg/mL
Cc1ccc(CN2C(=O)C(=Nc3cccc(C)c3)c3ccccc32)cc1  IC50 (MTT; 48 h): 2.8 µM
C/C(=N\CCNCCNCC/N=C(\C)c1c(O)c2ccccc2oc1=O)c1c(O)c2ccccc2oc1=O  IC50 (MTT; 48 h): 7.52 µM
O=C1C(=Nc2ccccc2Br)c2ccccc2N1Cc1ccccc1  IC50 (MTT; 48 h): 2.16 µM
CCOC(=O)c1c(C)nc2ccc(-c3cccc(F)c3)cc2c1O  IC50 (MTT; 48 h): 10.5 µM
NNc1nc2c(Cl)cc(Cl)cc2c(=O)n1-c1ccccc1  IC50 (MTT; 48 h): > 200 µM
c1ccc(Cc2nnc(-c3nn(Cc4ccccc4)c4ccccc34)o2)cc1  IC50 (48 h): 114 µM
O=C(O)c1c[nH]c2ccc(Oc3ccccc3)cc2c1=O  IC50 (MTT; 24 h): 311 µM
C#Cc1cccc(Nc2ncnc3cc(OCCOC)c(OCCOC)cc23)c1  IC50 (LDH; 48 h): 1.05 µM
CCOC(=O)C(=CNc1ccc(Oc2ccccc2)cc1)C(=O)OCC  IC50 (MTT): ≥ 200 µM
CC(C)c1cccc(C(C)C)c1N=C1C(=O)Nc2ccccc21  IC50 (MTT; 48 h): 0.69 µM
FC(F)(F)c1ccc(-c2noc(-c3nn(Cc4ccc(Cl)cc4Cl)c4ccccc34)n2)cc1  IC50 (48 h): 166 µM
CN(C)C(=S)[N-]N=C(c1ccccn1)c1ccccn1.[O]=[V+]=[O]  IC50 (MTT): 0.89 µM
O=C1C(=Nc2ccc(Cl)cc2)c2ccccc2N1Cc1ccc(Br)cc1  IC50 (MTT; 48 h): 2.16 µM
O=C(C=Cc1ccc(OCCCCOc2ccc(C=CC(=O)c3cccs3)cc2)cc1)c1cccs1  IC50 (MTT; 48 h): 134 µM
COc1ccc(C=NNC(=O)c2cc(-c3ccccc3)n(-c3ccc(S(N)(=O)=O)cc3)n2)cc1OC  IC50 (fluorescence; 48 h): 21.1 µM
Cc1cccc(N=C2C(=O)N(Cc3ccccc3)c3ccccc32)c1  IC50 (MTT; 48 h): 8.11 µM
COc1ccc(NC(=S)N/N=C/c2cccc3cc4ccccc4nc23)cc1  IC50 (MTT; 48 h): > 50 µM
C(=N\Nc1cc(N/N=C/c2cccc3cccnc23)ncn1)/c1cccc2cccnc12  IC50 (MTT; 48 h): 7.02 µM
C[C@H]1[C@H](C)CC[C@]2(C)CC[C@]3(C)C(=CC(=O)[C@@H]4[C@@]5(C)CC[C@@H](O)[C@](C)(C(=O)NCc6cn(-c7ccc(F)cc7)nn6)[C@@H]5CC[C@]43C)[C@H]12  IC50 (MTT; 24 h): 76.4 µM
Cc1ccc(CN2C(=O)C(=Nc3cccc(Cl)c3)c3ccccc32)cc1  IC50 (MTT; 48 h): 2.26 µM
COc1ccc2c(-c3ncc(-c4ccccc4)o3)nn(Cc3ccccc3)c2c1  IC50 (48 h): 88 µM
O=C(O)c1cn(Cc2ccc(C(F)(F)F)cc2)c2ccc(Oc3ccccc3)cc2c1=O  IC50 (MTT; 24 h): 38.5 µM
NNc1nc2ccc(Br)cc2c(=O)n1-c1ccc(Cl)cc1  IC50 (MTT; 48 h): 12.8 µM
O=C1CS/C(=N\c2cc(C(F)(F)F)ccc2-c2nnc(N3C(=O)CS/C3=N\c3ccc(-c4ccccc4)cc3)s2)N1c1ccc(-c2ccccc2)cc1  IC50 (MTT): 90.1 µM
COc1cc(C2C3=C(Nc4nc(SC)[nH]c(=O)c42)c2ccccc2C3=O)ccc1O (centres unmarked)  IC50 (MTT; 72 h): > 1000 µM
c1ccc(Cn2nc(-c3ncc(-c4ccccc4)s3)c3ccccc32)cc1  IC50 (48 h): 73.8 µM
O=C1Nc2ccccc2/C1=N/N=C/c1cccc([N+](=O)[O-])c1  IC50 (MTT; 48 h): 22.8 µg/mL
Cc1nc2ccc(-c3ccc(OCc4ccccc4)c(F)c3)cc2c(O)c1C(=O)O  IC50 (MTT; 48 h): ≥ 100 µM
CNc1cccc(Nc2nc(-c3ccncc3)nc3c2CNCC3)c1  IC50 (MTT): > 100 µM
O=C1/C(=C/c2ccc3ccccc3c2O)NC(=S)N1c1ccccc1  IC50 (MTT): 8.1 µg/mL
CN1CCc2c(c3ccccc3n2Cc2ccc(C(=O)NO)cc2)C1  IC50 (CCK-8; 48 h): 27.4 µM
O=C1CS/C(=N\c2ccccc2O)N1c1nnc(-c2ccc(C(F)(F)F)cc2/N=C2\SCC(=O)N2c2ccccc2O)s1  IC50 (MTT): 32.4 µM
COc1cccc2c1C(=O)c1c(O)c3c(c(O)c1C2=O)C[C@@](O)(C(=O)CO)C[C@@H]3O[C@H]1C[C@H](N)[C@H](O)[C@H](C)O1  IC50 (MTT; 24 h): 1.09 µM
CC(=O)c1c(O)c2ccccc2oc1=O  IC50 (MTT; 48 h): 32.5 µM
CNC(=S)N/N=C/c1cccc2cc3ccccc3nc12  IC50 (MTT; 48 h): 18.8 µM
